# Only some compounds are listed: those with a hit (about 1.7% of all), similar ones and a draw of the others.
# Hsp70 activator: Hsp70 transcriptional activators, primary screen, cell-based, HeLa, Hsp70 promoter luciferase, luminescence, 10 µM; activation, % at 10 µM; 200,000 tested, 0.04% active; HeLa Hsp70 promoter luciferase reporter; scaled: vehicle 0, proteasome-inhibitor control 100%; AID 1203, 2008;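 active = activation above the mean across all tested compounds plus 3 SD, cutoff set per campaign, cut at about 5.5% in these data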;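 also: 100% = MG132 at 30 µM as the positive control and 0% = DMSO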
# PGE2 EP2 inh: human EP2 receptor antagonists, primary screen, TR-FRET cAMP, C6 glioma cells | C6 glioma cells expressing human EP2; cells stimulated with saturating PGE2 | inhibition, % at 25 µM | 260,000 tested, 0.52% active | AID 1422, 2008;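 active = percent inhibition above 40 after rounding to a whole number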;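 also: rat C6 glioma host cells with rolipram phosphodiesterase inhibitor present; the protocol text gives 20 µM as final concentration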
# Target sequence (P43116 whole entry, looked up): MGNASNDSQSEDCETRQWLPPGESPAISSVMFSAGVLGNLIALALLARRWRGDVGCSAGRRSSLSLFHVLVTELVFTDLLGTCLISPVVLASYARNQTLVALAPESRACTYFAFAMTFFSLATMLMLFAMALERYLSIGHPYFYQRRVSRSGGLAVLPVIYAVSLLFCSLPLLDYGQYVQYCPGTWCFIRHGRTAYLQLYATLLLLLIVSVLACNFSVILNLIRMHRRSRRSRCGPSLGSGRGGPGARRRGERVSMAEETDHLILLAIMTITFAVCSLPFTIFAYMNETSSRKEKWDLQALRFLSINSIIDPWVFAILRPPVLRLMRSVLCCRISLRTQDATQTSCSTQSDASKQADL
# Dynein cargo inh: inhibitors of GR-EGFP nuclear translocation, primary screen, dynein cargo transport inhibitor project, imaging, high-content, 3617.4 mouse cells; test concentration mostly 20 µM; stimulated with dexamethasone, 1 µM; stronger effect = lower value; z-score, hits read low; 220,000 tested, 0.47% active; AID 1381, 2008;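 active = plate z-score of nuclear minus cytoplasmic receptor signal below a set negative limit, without overly bright fluorescence or cell loss, cut at about -3.5 in these data, passing the limit was not always enough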;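 also: z-score of nuclear minus cytoplasmic ring GR-EGFP intensity difference per well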
#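 Buffer or medium – tet-free medium with charcoal-stripped serum · Signal – automated 10x imaging of fixed Hoechst-stained cells · Also added – dexamethasone agonist, 1.0 µM final, for 30 min · Incubation – induction 48 h, compound 1 h, agonist 30 min · Read-out – GR-EGFP nuclear translocation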
# EP2 mod: EP2 receptor modulators, cAMP readout, primary screen, cell-based, HTRF cAMP, PGE2 stimulation. AID 940, 2007. 260,000 tested, 0.83% active. induction, % at 25 µM. EP2-expressing cells, cAMP HTRF FRET, PGE2 co-stimulation;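 active = compounds whose cAMP rise, as percent of the full-agonist control response, exceeds 60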;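 also: rat C6 glioma line stably carrying human EP2 under a CMV promoter; the protocol text gives 20 µM as final concentration; 100% = response of wells given 1 µM PGE2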
# Dynein inh conf: dynein cargo transport inhibitors, GR-EGFP translocation, confirmation, imaging, high-content imaging, GR-EGFP cells | 1,000 tested, 69% active | calls only at 20 µM | shares compounds with Dynein cargo inh | AID 463116, 2010 | 3617.4 GR-EGFP nuclear translocation imaging, dexamethasone-induced;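 active = inhibition of receptor movement into the nucleus at or above a set limit in both runs, with normal cell brightness and cell count; inconclusive = limit reached in only one run, brightness and count normal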;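 also: dexamethasone at 1 µM final in well for 30 min; nuclear minus cytoplasmic GR-EGFP mean intensity difference in channel 2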
# * hit, by the source's call; i = inactive; ? = inconclusive; / = no result given; + = active, no number.
SMILES,Hsp70 activator,PGE2 EP2 inh,Dynein cargo inh,EP2 mod,Dynein inh conf
Clc1ncnc2scc(C3COc4ccccc4O3)c12 (configuration not stated),0,6,-4.2*,-55,+
COc1ccc(Oc2ccc(/C=C/C(=O)c3ccc(O)cc3)cc2[N+](=O)[O-])cc1,0,26,-3.6*,-42,+
CCN1C(=O)C(C(=O)NC(C)c2ccc(OC)cc2)C2CC1(C)Oc1ccccc12 (configuration not stated),/,11,/,-93,/
Cc1ccc(S(=O)(=O)Nc2ccc3c(c2)nc2n3CCN(Cc3ccccc3)C2)cc1,0,12,-3.5*,-17,i
O=[N+]([O-])c1ccc(/C=C/C2=NN(c3ccccc3)C(c3ccco3)C2)o1 (configuration not stated),0,13,-6.8,8,+
CCN1CCN(C(=O)[C@H]2C[C@@H](c3ccc(F)cc3)NS(=O)(=O)N2C)CC1,/,/,/,-32,/
C=C1C(=O)[C@@]23[C@H](O)C[C@@H]4C(C)(C)CC[C@H](O)[C@]4(C)[C@@H]2C[C@H](O)[C@@H]1[C@H]3O,0,19,-5.1*,2,+
O=C(O)C1CCCN(C(=O)NCc2ccccc2)C1 (configuration not stated),1,12,-0.36,-1,/
CCOC(=O)NC(=O)/C(N=Nc1cc(C)cc(C)c1)=C(\C)O,0,4,0.95,34,/
COc1cccc(NC(=O)C2CCN(C(=O)c3ccccc3Cl)CC2)c1,/,8,/,-32,/
COc1cc(OC)c2c(O)c3c(c(-c4c5c(c(O)c6c(OC)cc(OC)cc46)CO[C@@H](C)[C@H]5O)c2c1)[C@H](O)[C@H](C)OC3,0,24,-4.5*,-37,+
O=C(CN1C(=O)C2C3C=CC(C4CC34)C2C1=O)N1CCC(c2ccncc2)CC1 (configuration not stated),/,0,/,-15,/
N/C(=N\OC(=O)/C=C/c1ccccc1)c1ccccn1,0,6,0.29,-11,/
CCc1cccc2cc3c(N)c(C(=O)Nc4ccc(S(=O)(=O)N5CCCC5)cc4)sc3nc12,0,11,-6.6,-10,i
O=C(OC(C(=O)NC1CCCCC1)c1ccc(F)cc1)c1cccs1 (configuration not stated),/,14,/,19,/
Cc1nn(CC(=O)N2CCCC2)c(=O)c2cc3ccsc3n12,/,/,/,-18,/
COc1cc(C2NC(=O)NC(C)=C2C(=O)Nc2ccccc2)cc(Cl)c1O (configuration not stated),/,8,/,-22,/
CCN(CC)C(=O)CSc1nnc(-c2ccc(Br)cc2)n1C,/,5,/,-8,/
Cc1cc(C)c2[nH]c(=O)c(C(c3nnnn3CC3CCCO3)N3CCN(c4ccccc4)CC3)cc2c1 (configuration not stated),/,10,/,-10,/
Cc1nc2ccccc2c(=O)n1/N=C/c1ccc([N+](=O)[O-])o1,/,-2,-4*,-59,+
CCOC(=O)c1sc(NC(=O)CN2CCCC2)c(C(=O)OCC)c1C,0,/,-0.94,37,/
CC(=O)OCCCNc1cc(Sc2ccc(Cl)cc2)c2nonc2c1[N+](=O)[O-],0,0,-4.8*,4,+
Clc1ncnc2scc(-c3ccc(Br)cc3)c12,0,4,-4.5*,22,+
O=c1[nH]sc2ccccc12,0,7,-3.8*,-104,+
CCC1=C2CC[C@H]3C(=O)N(c4ccccc4)C(=O)[C@H]3[C@H]2[C@@]2(C)C(=NCc3ccccc3)OC(=O)N2C1=O,/,16,-4.2*,1,+
CC[C@H](CCC(C)[C@H]1CCC2C3CCC4C[C@@H](O)CC[C@]4(C)C3CC[C@@]21C)C(C)C (some centres not stated),/,7,/,16,/
CCOC(=O)C1=C(CSc2nc(-c3ccncc3)ccc2C#N)OC(N)=C(C#N)C1c1cccnc1 (configuration not stated),1,26,-1.6,6,/
O=C(Nc1nc(-c2cccs2)cs1)c1ccco1,0,1,-0.17,-4,/
